# Measured values from BindingDB's records for doi:10.1021/acs.jmedchem.8b00566 (Research Triangle Institute, 2018).
# Columns and labels:
# [1] = target: T1, Sodium-dependent serotonin transporter (Homo sapiens, UniProt P31645); assay: Inhibition of human SERT expressed in HEK293 cells assessed as reduction in SERT-mediated substrate uptake after 30 mins by fluorescence-based assay
# Procedure, shortened: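 HEK293 cells stably expressing human SERT were plated at 15000 cells/well in DMEM + 1% dialyzed FBS for at least 6 h. Medium was replaced with 20 mM HEPES/HBSS pH 7.4 and drug was added for 30 min at 37 °C. Fluorescent uptake dye was then added and read after 30 min at 37 °C (ex 440/em 520 nm). IC50 came from nonlinear regression of fluorescence versus concentration.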
# [2] = target: T1, Sodium-dependent serotonin transporter; assay: Displacement of [3H]-Paroxetine from recombinant human full length SERT after 60 mins by scintillation counting
# Procedure, shortened: (§1)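 Outsourced radioligand displacement panel run to the provider's standard protocols. Full concentration–displacement curves were run in duplicate. IC50 came from nonlinear regression. Ki was calculated by Cheng–Prusoff from the IC50, the radioligand concentration and historical Kd values of the ligand.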
# [3] = target: Kappa-type opioid receptor (Homo sapiens, UniProt P41145); assay: Binding affinity to human full length KOR after 60 mins by radioligand-based scintillation counting; procedure, shortened: as §1
# Kappa-type opioid receptor, sequence (P41145 whole entry): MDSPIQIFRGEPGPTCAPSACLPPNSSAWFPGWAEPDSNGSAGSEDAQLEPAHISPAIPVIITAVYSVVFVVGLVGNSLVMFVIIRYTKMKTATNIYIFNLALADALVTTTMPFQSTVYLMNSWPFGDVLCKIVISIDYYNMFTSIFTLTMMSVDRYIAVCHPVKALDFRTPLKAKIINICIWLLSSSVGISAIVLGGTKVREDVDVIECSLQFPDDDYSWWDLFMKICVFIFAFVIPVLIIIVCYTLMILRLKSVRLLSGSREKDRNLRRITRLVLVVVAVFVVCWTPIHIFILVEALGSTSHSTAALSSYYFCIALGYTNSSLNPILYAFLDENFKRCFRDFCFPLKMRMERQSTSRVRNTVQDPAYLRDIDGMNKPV
# T1 sequence (P31645 whole entry): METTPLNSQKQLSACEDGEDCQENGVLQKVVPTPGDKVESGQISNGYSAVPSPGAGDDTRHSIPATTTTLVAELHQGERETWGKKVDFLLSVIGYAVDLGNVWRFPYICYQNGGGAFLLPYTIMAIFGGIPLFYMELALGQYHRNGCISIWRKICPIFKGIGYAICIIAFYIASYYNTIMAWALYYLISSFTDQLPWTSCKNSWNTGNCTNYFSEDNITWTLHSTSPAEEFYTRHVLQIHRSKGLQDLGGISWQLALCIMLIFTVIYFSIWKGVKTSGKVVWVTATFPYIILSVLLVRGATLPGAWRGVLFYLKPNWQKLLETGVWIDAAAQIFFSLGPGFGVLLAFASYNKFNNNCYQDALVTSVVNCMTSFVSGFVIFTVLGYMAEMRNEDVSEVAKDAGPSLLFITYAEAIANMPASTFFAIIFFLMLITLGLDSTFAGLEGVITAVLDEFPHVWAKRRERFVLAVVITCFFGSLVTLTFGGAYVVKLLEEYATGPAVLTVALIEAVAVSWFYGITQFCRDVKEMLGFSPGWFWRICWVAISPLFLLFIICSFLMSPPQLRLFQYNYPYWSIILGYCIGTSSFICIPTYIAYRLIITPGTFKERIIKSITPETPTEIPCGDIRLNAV
smiles,measurement,setting,value
COCc1ccc(-c2ccc(N(C[C@@H](N)[C@@H](C)OC)C(=O)[C@@H]3C[C@H]3c3ccccn3)cc2)cc1,IC50,[1],25100 nM
same,Ki,[2],750 nM
same,Ki,[3],2290 nM
